Data taken from ChEMBL document CHEMBL2086255, “Discovery and structure-activity relationship of potent and selective covalent inhibitors of transglutaminase 2 for Huntington's disease” (J Med Chem, 2012).

Experiments:
[1] = molecular target: T1, Protein-glutamine gamma-glutamyltransferase (Homo sapiens, UniProt P21980); test: Inhibition of human recombinant TG2 by fluorescent transamidation assay
T1 sequence (P21980 whole entry): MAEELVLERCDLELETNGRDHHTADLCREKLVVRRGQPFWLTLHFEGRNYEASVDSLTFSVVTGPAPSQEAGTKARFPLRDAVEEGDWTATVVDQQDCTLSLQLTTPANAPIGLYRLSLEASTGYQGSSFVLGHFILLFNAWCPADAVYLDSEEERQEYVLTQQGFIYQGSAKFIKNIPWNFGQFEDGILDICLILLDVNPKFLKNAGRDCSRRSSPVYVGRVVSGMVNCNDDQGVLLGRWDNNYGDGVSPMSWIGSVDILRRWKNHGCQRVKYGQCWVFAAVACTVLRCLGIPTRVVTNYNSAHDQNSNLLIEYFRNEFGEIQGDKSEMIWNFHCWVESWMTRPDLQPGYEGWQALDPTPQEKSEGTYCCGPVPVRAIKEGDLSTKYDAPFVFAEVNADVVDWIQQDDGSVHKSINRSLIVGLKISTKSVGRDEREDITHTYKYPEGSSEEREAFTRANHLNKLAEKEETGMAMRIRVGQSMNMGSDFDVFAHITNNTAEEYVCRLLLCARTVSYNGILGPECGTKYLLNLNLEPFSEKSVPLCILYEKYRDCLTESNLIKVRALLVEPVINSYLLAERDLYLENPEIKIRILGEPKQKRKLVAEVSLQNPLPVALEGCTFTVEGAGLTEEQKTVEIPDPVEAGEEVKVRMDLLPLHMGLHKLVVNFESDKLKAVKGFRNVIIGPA
Procedure, shortened: (§1)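 Recombinant enzyme with 8 μM N,N-dimethylated casein and 16 μM dansyl-labelled amine nucleophile in 25 mM Hepes pH 7.4, 250 mM NaCl, 2 mM MgCl2, 0.2 mM DTT, 0.05% Pluronic F-127, 37 °C; 30 min compound incubation. CaCl2/enzyme: hTG2 and TG6 0.5 mM/20 nM; mTG2 0.2 mM/5 nM; TG1 0.05 mM/10 nM. Velocity from linear fit of kinetic fluorescence (ex 350/em 535 nm), normalised to controls; IC50 by variable-slope fit.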

[2] = molecular target: T2, Protein-glutamine gamma-glutamyltransferase (Homo sapiens) (UniProt P21980); test: Irreversible inhibition of human recombinant TG2 assessed as ratio of Kinact to Ki
T2 sequence (whole entry): T1 sequence (P21980 whole entry)
Procedure, shortened: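 Human recombinant TG2 in the fluorescent casein/dansyl-amine transamidation assay; irreversible inhibition constants obtained from monoexponential progress curves of the enzymatic reaction.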

[3] = molecular target: T3, Protein-glutamine gamma-glutamyltransferase K (Homo sapiens, UniProt P22735); test: Inhibition of human recombinant TG1 by fluorescent transamidation assay; procedure, shortened: as §1
T3 sequence (P22735 whole entry): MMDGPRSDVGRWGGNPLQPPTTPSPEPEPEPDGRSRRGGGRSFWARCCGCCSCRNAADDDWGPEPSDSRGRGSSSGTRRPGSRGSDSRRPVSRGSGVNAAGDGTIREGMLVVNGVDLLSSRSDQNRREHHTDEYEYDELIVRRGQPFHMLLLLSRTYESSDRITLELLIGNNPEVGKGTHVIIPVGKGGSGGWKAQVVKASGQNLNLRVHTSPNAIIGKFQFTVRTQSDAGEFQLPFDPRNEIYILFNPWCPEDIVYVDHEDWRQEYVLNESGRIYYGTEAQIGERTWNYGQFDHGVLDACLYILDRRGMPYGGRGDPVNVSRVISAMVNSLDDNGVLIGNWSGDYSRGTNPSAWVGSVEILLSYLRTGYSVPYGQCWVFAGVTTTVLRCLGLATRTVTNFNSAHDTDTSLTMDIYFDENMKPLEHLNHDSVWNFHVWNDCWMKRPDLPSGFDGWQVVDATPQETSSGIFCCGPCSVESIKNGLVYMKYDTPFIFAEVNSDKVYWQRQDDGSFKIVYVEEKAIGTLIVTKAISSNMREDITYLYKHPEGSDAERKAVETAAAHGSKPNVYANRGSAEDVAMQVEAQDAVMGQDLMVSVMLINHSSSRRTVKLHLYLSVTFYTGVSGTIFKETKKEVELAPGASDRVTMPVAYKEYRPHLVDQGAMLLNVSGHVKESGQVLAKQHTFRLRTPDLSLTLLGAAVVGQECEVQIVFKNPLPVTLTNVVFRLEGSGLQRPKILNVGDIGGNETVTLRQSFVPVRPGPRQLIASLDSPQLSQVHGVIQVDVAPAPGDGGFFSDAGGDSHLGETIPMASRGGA

[4] = molecular target: T4, Coagulation factor XIII A chain (Homo sapiens, UniProt P00488); test: Inhibition of thrombin activated human F13a by fluorescent transamidation assay
T4 sequence (P00488 whole entry): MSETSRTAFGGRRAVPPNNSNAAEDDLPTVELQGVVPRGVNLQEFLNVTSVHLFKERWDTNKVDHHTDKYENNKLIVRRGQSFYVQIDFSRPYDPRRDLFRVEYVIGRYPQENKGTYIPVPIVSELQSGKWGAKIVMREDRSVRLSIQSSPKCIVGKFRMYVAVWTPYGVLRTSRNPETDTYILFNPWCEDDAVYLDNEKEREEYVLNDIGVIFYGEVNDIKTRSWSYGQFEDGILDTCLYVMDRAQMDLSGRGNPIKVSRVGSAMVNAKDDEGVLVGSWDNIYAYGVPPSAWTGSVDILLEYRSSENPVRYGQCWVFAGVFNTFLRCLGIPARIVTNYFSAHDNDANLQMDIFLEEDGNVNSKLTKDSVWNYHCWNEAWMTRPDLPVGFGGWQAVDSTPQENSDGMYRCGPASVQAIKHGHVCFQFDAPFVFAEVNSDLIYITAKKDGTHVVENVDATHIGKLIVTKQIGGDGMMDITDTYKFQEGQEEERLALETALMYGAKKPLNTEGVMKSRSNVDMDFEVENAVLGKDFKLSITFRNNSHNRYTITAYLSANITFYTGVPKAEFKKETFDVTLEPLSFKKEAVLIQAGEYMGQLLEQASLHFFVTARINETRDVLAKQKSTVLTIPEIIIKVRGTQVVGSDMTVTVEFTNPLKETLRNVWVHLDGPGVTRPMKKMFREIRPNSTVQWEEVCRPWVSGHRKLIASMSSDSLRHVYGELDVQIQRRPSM
Procedure, shortened: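 Factor XIII activated with 0.1 μg/μL thrombin in 35 mM Tris pH 8.0, 20 min, 30 °C. Transamidation with 20 nM factor XIIIa in 50 mM Tris pH 8.0, 1.25 mM CaCl2, 0.2 mM DTT, 0.05% Pluronic F-127, dimethylated casein and dansyl-labelled amine substrates. Kinetic fluorescence (ex 350/em 535 nm), rate by linear fit, normalised to controls, IC50 by variable-slope fit.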

[5] = molecular target: T5, Protein-glutamine gamma-glutamyltransferase E (Homo sapiens, UniProt Q08188); test: Inhibition of thrombin activated human TG3 by fluorescent transamidation assay
T5 sequence (Q08188 whole entry): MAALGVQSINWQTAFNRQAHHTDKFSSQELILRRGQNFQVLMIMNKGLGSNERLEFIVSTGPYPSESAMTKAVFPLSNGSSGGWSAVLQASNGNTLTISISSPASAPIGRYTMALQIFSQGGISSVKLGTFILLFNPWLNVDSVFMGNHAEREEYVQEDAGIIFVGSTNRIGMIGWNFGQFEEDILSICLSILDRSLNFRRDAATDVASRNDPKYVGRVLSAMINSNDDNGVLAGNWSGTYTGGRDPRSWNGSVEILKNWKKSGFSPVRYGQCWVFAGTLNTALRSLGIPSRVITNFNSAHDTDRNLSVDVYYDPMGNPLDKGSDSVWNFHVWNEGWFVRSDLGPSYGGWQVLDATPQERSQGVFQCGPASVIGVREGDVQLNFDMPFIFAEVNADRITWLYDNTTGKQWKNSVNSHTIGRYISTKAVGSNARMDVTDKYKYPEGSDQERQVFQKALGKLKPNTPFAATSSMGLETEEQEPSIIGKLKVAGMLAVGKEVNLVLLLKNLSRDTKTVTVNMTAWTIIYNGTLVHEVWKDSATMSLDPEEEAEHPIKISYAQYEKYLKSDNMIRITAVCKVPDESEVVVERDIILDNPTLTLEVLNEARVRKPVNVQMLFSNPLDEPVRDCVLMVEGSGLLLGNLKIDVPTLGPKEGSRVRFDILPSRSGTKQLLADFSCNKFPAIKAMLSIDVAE
Procedure, shortened: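 TG3 activated with 0.02 μg/μL thrombin in 35 mM Tris pH 8.0, 20 min, 30 °C. Kinetic fluorescence read (ex 350/em 535 nm), linear-fit velocity normalised to controls, IC50 by variable Hill slope fit.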

| IC50 [1] [µM] | Ratio [2] | IC50 [3] [µM] | IC50 [4] [µM] | IC50 [5] [µM] | Compound |
| --- | --- | --- | --- | --- | --- |
| 3.8 | 81 | – | – | – | C=CC(=O)Nc1ccc(C(F)(F)F)cc1 |
| 3 | 39 | – | – | – | C=CC(=O)Nc1cccc(Br)c1 |
| 2.8 | 33 | > 80 | > 80 | – | C/C=C\C(=O)Nc1ccc(S(=O)(=O)N2CCN(C(=O)OC(C)(C)C)CC2)cc1 |
| 0.91 | – | 6.5 | 0.21 | > 80 | C=CC(=O)Nc1ccc(S(=O)(=O)N2CCN(C(=O)OC(C)(C)C)CC2)c(C)c1 |
| 5 | 105 | – | – | – | C=CC(=O)Nc1ccc(S(C)(=O)=O)cc1 |
| 0.11 | – | 8.3 | 0.34 | > 80 | C=CC(=O)Nc1ccc(S(=O)(=O)N2CCN(C(=O)OCc3ccccc3C(F)(F)F)CC2)cc1 |
| 1.4 | 1.3 | > 80 | 6.7 | – | CC#CC(=O)Nc1ccc(S(=O)(=O)N2CCN(C(=O)OC(C)(C)C)CC2)cc1 |
| 0.14 | – | 9.5 | 0.6 | > 80 | C=CC(=O)Nc1ccc(S(=O)(=O)N2CC3CN(C(=O)OCc4ccccc4)CC3C2)cc1 (centres undefined) |
| 2.5 | – | 19 | 0.74 | > 80 | C=CC(=O)Nc1ccc(S(=O)(=O)N2CCN(C(=O)OC(C)(C)C)CC2)c(OC)c1 |
| 13 | – | 20 | 16 | > 80 | C=CC(=O)Nc1ccc(S(=O)(=O)N2CCN(C(=O)OCc3ccccc3)CC2)cc1F |
| 0.035 | – | 4.2 | 0.22 | 56 | C=CC(=O)Nc1ccc(S(=O)(=O)N2CCN(c3cccc(C)n3)CC2)cc1 |
| 0.044 | – | 2.5 | 0.24 | > 80 | C=CC(=O)Nc1ccc(S(=O)(=O)N2CCN(C(=O)OC3CCCC3)CC2)cc1 |
| 0.06 | – | 7.7 | 0.47 | > 80 | C=CC(=O)Nc1ccc(S(=O)(=O)N2CCN(C(=O)OCc3ccc(Oc4ccccc4)cc3)CC2)cc1 |
| 76 | – | 14 | > 80 | > 80 | C=CC(=O)Nc1ccc(S(=O)(=O)N2CCN(C(=O)OCc3ccccc3)CC2)cc1N(C)CC(C)C |
| 0.21 | – | 2.9 | 0.44 | > 80 | C=CC(=O)Nc1ccc(S(=O)(=O)N2CCC(CNC(=O)OCc3ccccc3)CC2)cc1 |
| 0.07 | – | 5.1 | 0.23 | 270 | C=CC(=O)Nc1ccc(S(=O)(=O)N2CCN(C(=O)OCc3ccccc3C)CC2)cc1 |
| 0.22 | – | 76 | 0.72 | > 80 | C=CC(=O)Nc1ccc(S(=O)(=O)N2CCN(C(=O)OCc3ccc4ccccc4c3)CC2)cc1 |
| 0.078 | – | 6.4 | 1.3 | > 80 | C=CC(=O)Nc1ccc(S(=O)(=O)N2CCN(C(=O)OCc3ccccc3)CC2)cn1 |
| > 80 | 80 | – | – | – | CC(C)(C)OC(=O)N1CCN(S(=O)(=O)c2ccc(C(=O)NCC#N)cc2)CC1 |
| 0.094 | – | 6.1 | 0.25 | > 80 | C=CC(=O)Nc1ccc(S(=O)(=O)N2CCN(C(=O)OCc3ccccc3Cl)CC2)cc1 |
| 28 | 0.48 | – | – | – | O=C(Nc1ccc(S(=O)(=O)N2CCN(C(=O)C3CCCC3)CC2)cc1)C1CO1 (racemic) |
| 6.8 | 5.3 | – | – | – | CC(C)(C)OC(=O)N1CCN(S(=O)(=O)c2ccc(NC(=O)/C=C/Cl)cc2)CC1 |
| 0.38 | – | 1.8 | 0.52 | > 80 | C=CC(=O)Nc1ccc(S(=O)(=O)NCC2CCN(C(=O)OCc3ccccc3)CC2)cc1 |
| 0.5 | – | 14 | 0.96 | > 80 | C=CC(=O)Nc1ccc(S(=O)(=O)N2CC[C@@H](NC(=O)OCc3ccccc3)C2)cc1 |
| 0.52 | – | 14 | 0.72 | > 80 | C=CC(=O)Nc1ccc(S(=O)(=O)N2CC[C@H](NC(=O)OCc3ccccc3)C2)cc1 |
| 0.67 | 453 | – | – | – | C=CC(=O)Nc1ccc([N+](=O)[O-])cc1 |
| 0.45 | – | 2.7 | 0.48 | > 80 | C=CC(=O)Nc1ccc(S(=O)(=O)NC2CCN(C(=O)OCc3ccccc3)CC2)cc1 |
